The Ki is a dissociation constant, usually derived from enzyme kinetics or from competition with a known ligand. By inhibition is commonly meant the share of the control response that was lost under treatment.

Here are results for 49 compounds from ChEMBL document CHEMBL4261508, “Pyrazolo[3,4-d]pyrimidines as sigma-1 receptor ligands for the treatment of pain. Part 2: Introduction of cyclic substituents in position 4” (Medchemcomm, 2017).

For series [1], the target named is Sigma non-opioid intracellular receptor 1 (Homo sapiens, UniProt Q99720). The series can be described thus: Displacement of [3H]-(+)-pentazocine from recombinant human sigma1 receptor expressed in HEK293 cell membranes after 120 mins by microbeta scintillation counting method. In general terms: Loss of bound radioactivity is the signal in a displacement assay; it reports binding, not function.

The species named for another series is Cavia porcellus. The experiment in a line: Displacement of [3H]-DTG from sigma2 receptor in guinea pig brain membranes at 1 uM after 120 mins in presence of sigma1 […] (+)-SKF10047 by microbeta scintillation counting method relative to control. Format: cell membranes. To be noted: Membrane. In short, it runs like this: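 σ2R binding in guinea pig brain membranes with [³H]-di-o-tolylguanidine as radioligand. Compound tested at 1 μM as % inhibition. Mean of two determinations.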

Series [2] can be described thus: Stability of the compound assessed as drug degradation at pH 7.4. Format: physicochemical. To be noted: buffer. In short, it runs like this:
(§1)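 Chemical stability measured by LC/MS. A 10 mM DMSO stock of compound was diluted into phosphate buffer pH 7.4 or 0.01 M HCl pH 2.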

The nature of series [3]: Stability of the compound assessed as drug degradation at pH 2. Type of series: physicochemical. To be noted: buffer. A digest of the protocol: as §1

Sequence of Sigma non-opioid intracellular receptor 1 (Q99720 whole entry): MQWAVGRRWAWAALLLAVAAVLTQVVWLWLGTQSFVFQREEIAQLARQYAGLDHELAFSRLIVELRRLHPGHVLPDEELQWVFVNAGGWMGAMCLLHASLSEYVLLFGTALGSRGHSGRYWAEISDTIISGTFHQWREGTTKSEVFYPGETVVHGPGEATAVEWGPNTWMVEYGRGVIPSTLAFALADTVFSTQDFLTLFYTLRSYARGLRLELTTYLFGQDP

As to `N#Cc1ccc(-c2ncnc3c2cnn3CCN2CCCCC2)cc1`, the Ki in series [1] was 558 nM. In the series filed under Cavia porcellus, the inhibition turned out to be 47%.
Turning to `c1ccc2c(-c3ncnc4c3cnn4CCN3CCCCC3)cncc2c1`, the Ki in series [1] was found to be 666 nM.
Take `c1ccc(C2CCN(c3ncnc4c3cnn4CCN3CCCCC3)C2)cc1` (stereo unspecified): the Ki in series [1] came out at 294 nM. Besides, the inhibition in the series listed under Cavia porcellus came out at 71%.
`Clc1ccccc1-c1ncnc2c1cnn2CCN1CCCCC1`: the Stability entry in series [2] and in series [3] was “Stable” each time. Also, the Ki in series [1] stood at 76 nM. Besides, the inhibition in the series filed under Cavia porcellus is 92%.
Take `Cc1ncccc1-c1ncnc2c1cnn2CCN1CCCCC1`: the Ki in series [1] was 732 nM.
On to `COc1ccc(-c2ncnc3c2cnn3CCN2CCCCC2)cn1`, for which, in series [1], the inhibition constant (Ki) amounted to 38300 nM.
As for `Fc1ccc(-c2ncnc3c2cnn3CCN2CCCCC2)cc1C(F)(F)F`, the Stability entry in series [2] and in series [3] was “Stable” each time. The Ki in series [1] is 57 nM. The inhibition in the series filed under Cavia porcellus turned out to be 87%.
Consider `c1cncc(-c2ncnc3c2cnn3CCN2CCCCC2)c1`, for which the inhibition constant (Ki) in series [1] was 926 nM.
Take `Cc1ccncc1-c1ncnc2c1cnn2CCN1CCCCC1`: the Ki in series [1] is 707 nM.
With `Fc1cc(Cl)ccc1-c1ncnc2c1cnn2CCN1CCCCC1`, the Ki in series [1] amounted to 112 nM. Also, the inhibition in the series listed under Cavia porcellus came to 73%.
`c1coc(-c2ncnc3c2cnn3CCN2CCCCC2)n1`: the Ki in series [1] was determined as 23800 nM.
On the same count and under the same terms, the figure for `CC(C)n1cc(-c2ncnc3c2cnn3CCN2CCCCC2)cn1` is 2910 nM.
Consider `c1nc(-c2cnsc2)c2cnn(CCN3CCCCC3)c2n1`, for which the inhibitory constant (Ki) in series [1] was determined as 475 nM. The inhibition in the series listed under Cavia porcellus was 40%.
Consider `Cn1cccc1-c1ncnc2c1cnn2CCN1CCCCC1`, for which the Stability result in series [2] and in series [3] was “Stable” each time. Further, in series [1], the Ki worked out at 31 nM.
Regarding `Cc1ccc(C)n1-c1ncnc2c1cnn2CCN1CCCCC1`, the Ki in series [1] worked out at 740 nM.
Consider `c1ccc2c(c1)ncn2-c1ncnc2c1cnn2CCN1CCCCC1`, for which the Ki in series [1] amounted to 112 nM. Further, the inhibition in the series filed under Cavia porcellus stood at 66%.
As for `c1ccc(-c2ncnc3c2cnn3CCN2CCCCC2)nc1`, in series [1], the inhibitory constant (Ki) is 634 nM.
Still for that read-out and setting: the figure for `COc1ncccc1-c1ncnc2c1cnn2CCN1CCCCC1` is 112 nM.
As to `c1ccc(-c2ncnc3c2cnn3CCN2CCCCC2)cc1`, the Ki in series [1] was 100 nM. The inhibition in the series filed under Cavia porcellus was 69%.
The corresponding values for `FC1(F)CCN(c2ncnc3c2cnn3CCN2CCCCC2)CC1` are 108 nM and 67%.
For the compound `Clc1ccc(-c2ncnc3c2cnn3CCN2CCCCC2)cc1`, the Stability entry in series [2] and in series [3] was “Stable” throughout. The Ki in series [1] was found to be 43 nM. In the series listed under Cavia porcellus, the inhibition turned out to be 74%.
For `Cc1noc(C)c1-c1ncnc2c1cnn2CCN1CCCCC1`, the Stability entry in series [2] and in series [3] was “Stable” in each case. In series [1], the Ki came to 72 nM.
`c1cc(-c2ncnc3c2cnn3CCN2CCCCC2)ccn1`: the inhibitory constant (Ki) in series [1] stood at 1720 nM.
Turning to `COc1ccc(-c2ncnc3c2cnn3CCN2CCCCC2)cc1`, the Ki in series [1] came to 531 nM. The inhibition in the series filed under Cavia porcellus was 58%.
Regarding `c1cn(-c2ncnc3c2cnn3CCN2CCCCC2)cn1`, the Ki in series [1] is 13800 nM.
For the compound `Cc1ccc(Cl)c(-c2ncnc3c2cnn3CCN2CCCCC2)c1`, the Stability result in series [2] and in series [3] was “Stable” throughout. For the same compound, the Ki in series [1] amounted to 31 nM. Moreover, in the series listed under Cavia porcellus, the inhibition was found to be 95%.
For the compound `Cn1cncc1-c1ncnc2c1cnn2CCN1CCCCC1`, the Ki in series [1] amounted to 715 nM.
On the same count and under the same terms, the figure for `c1nc(-c2cn[nH]c2)c2cnn(CCN3CCCCC3)c2n1` is 802 nM.
On to `Cc1cccc(-c2ncnc3c2cnn3CCN2CCCCC2)n1`, for which the Ki in series [1] turned out to be 709 nM.
On to `Fc1ccc(-c2ncnc3c2cnn3CCN2CCCCC2)cc1`, for which the Stability result in series [2] and in series [3] was “Stable” throughout. Further, the Ki in series [1] is 95 nM. The inhibition in the series listed under Cavia porcellus stood at 75%.
Regarding `c1csc(-c2ncnc3c2cnn3CCN2CCCCC2)n1`, in series [1], the Ki came to 1830 nM.
`COc1cc(F)ccc1-c1ncnc2c1cnn2CCN1CCCCC1`: the Stability result in series [2] and in series [3] was “Stable” throughout. Further, the Ki in series [1] is 39 nM. Also, in the series filed under Cavia porcellus, the inhibition worked out at 87%.
Regarding `Clc1ccc(-c2ncnc3c2cnn3CCN2CCCCC2)s1`, the Stability result in series [2] and in series [3] was “Stable” each time. Also, the Ki in series [1] came out at 35 nM.
On to `Cc1ccc(C)c(-c2ncnc3c2cnn3CCN2CCCCC2)c1`, for which the Stability entry in series [2] and in series [3] was “Stable” each time. The inhibition constant Ki in series [1] stood at 63 nM. Besides, in the series filed under Cavia porcellus, the inhibition is 89%.
Consider `FC(F)(F)c1ccccc1-c1ncnc2c1cnn2CCN1CCCCC1`, for which the Ki in series [1] came out at 125 nM. Besides, the inhibition in the series filed under Cavia porcellus was 86%.
`Cc1cc(F)ccc1-c1ncnc2c1cnn2CCN1CCCCC1`: the Stability entry in series [2] and in series [3] was “Stable” each time. The Ki in series [1] came out at 48 nM. In addition, in the series listed under Cavia porcellus, the inhibition amounted to 86%.
As to `Cn1cnc(-c2ncnc3c2cnn3CCN2CCCCC2)c1`, in series [1], the inhibition constant Ki was found to be 11800 nM.
In the case of `c1nc(N2CCCCC2)c2cnn(CCN3CCCCC3)c2n1`, the Ki in series [1] was 200 nM. The inhibition in the series listed under Cavia porcellus worked out at 67%.
In the case of `Fc1ccc(-c2ncnc3c2cnn3CCN2CCCCC2)c(F)c1`, the Stability result in series [2] and in series [3] was “Stable” each time. Further, in series [1], the Ki was found to be 93 nM. Further, in the series filed under Cavia porcellus, the inhibition was 83%.
In the case of `CC(C)(C)C(=O)Nc1ncnc2c1cnn2CCN1CCCCC1`, the Stability result in series [2] and in series [3] was “Stable” each time.
Take `Cc1cncc(-c2ncnc3c2cnn3CCN2CCCCC2)c1`: the Ki in series [1] was determined as 447 nM.
In the case of `CCOc1ccccc1-c1ncnc2c1cnn2CCN1CCCCC1`, the Ki in series [1] was 300 nM. The inhibition in the series filed under Cavia porcellus worked out at 81%.
With `Cc1ccccc1-c1ncnc2c1cnn2CCN1CCCCC1`, the Stability result in series [2] and in series [3] was “Stable” in each case. For the same compound, the Ki in series [1] came out at 74 nM. For the same compound, the inhibition in the series filed under Cavia porcellus is 83%.
As to `O=C1CCCN1c1ncnc2c1cnn2CCN1CCCCC1`, the Ki in series [1] was determined as 6190 nM.
In the case of `CNC1CCN(c2ncnc3c2cnn3CCN2CCCCC2)C1` (stereo unspecified), in series [1], the Ki was 25800 nM.
On to `Cc1cccc(-c2ncnc3c2cnn3CCN2CCCCC2)c1`, for which the Stability result in series [2] and in series [3] was “Stable” each time. In addition, the Ki in series [1] turned out to be 82 nM. The inhibition in the series listed under Cavia porcellus was 82%.
For `Cn1cc(-c2ncnc3c2cnn3CCN2CCCCC2)cn1`, the Ki in series [1] turned out to be 9460 nM.
The same measure, in the same setting: the figure for `Cn1nc(C(F)(F)F)cc1-c1ncnc2c1cnn2CCN1CCCCC1` is 137 nM.
As to `CC1(C)CCN(c2ncnc3c2cnn3CCN2CCCCC2)C1`, the inhibition constant (Ki) in series [1] amounted to 165 nM. In addition, the inhibition in the series listed under Cavia porcellus is 58%.
